# Measured values published in PMC11613190 (iScience, 2024).
# Experiments:
# T2R14 [1] = target: T1, T2R14 (Homo sapiens, UniProt Q9NYV8); experiment: Intracellular calcium mobilization in human bronchial epithelial; assay type: cell-based
# T1 sequence (Q9NYV8 1-317): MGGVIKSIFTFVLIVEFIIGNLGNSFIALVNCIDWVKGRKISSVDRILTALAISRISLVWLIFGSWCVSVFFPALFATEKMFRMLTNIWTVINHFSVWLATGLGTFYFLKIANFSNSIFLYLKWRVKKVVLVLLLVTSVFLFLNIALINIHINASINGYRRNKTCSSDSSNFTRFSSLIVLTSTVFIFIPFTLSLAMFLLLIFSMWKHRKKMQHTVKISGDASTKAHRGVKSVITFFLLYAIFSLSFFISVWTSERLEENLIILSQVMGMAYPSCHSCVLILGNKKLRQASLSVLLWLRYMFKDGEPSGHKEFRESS
# T2R14 [2] = target: T1, T2R14; experiment: Intracellular calcium mobilization in HEK293T cells overexpressing T2R14; assay type: cell-based; settings: for Intracellular calcium mobilization: HEK293T cells overexpressing T2R14, concentration series
# Procedure, shortened: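 HEK293T cells overexpressing T2R14 were loaded for agonist-induced intracellular calcium mobilization. They were treated with increasing concentrations of the bacterial quorum-sensing molecule 3-oxo-C12-AHL (4.5–300 μM), tyrosol (15–1000 μM) or farnesol (7.5–500 μM).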
# [3] = system: CF HBE cells cultured at ALI; experiment: Total nitrate/nitrite release, fluorometric assay, CF HBE ALI cultures; assay type: cell-based, human; settings: for Effect on AIP-1 stimulated nitrate release: inhibitor 10 μM with AIP-1 50 μM; for Effect on nitrate release evoked by C12: inhibitor 10 μM with C12 100 μM
# Procedure, shortened: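 Primary CF human bronchial epithelial cells, carrying scrambled shRNA or T2R14 knockdown, were seeded on collagen-coated Transwells at 500,000 cells/well and grown at air-liquid interface to day 30. The apical surface was exposed for 18 h to C12 (100 µM) or AIP-1 (50 µM), with or without gallein or U73122 (10 μM each). Apical secretions were mixed with reductase cofactor for 30 min at room temperature, then total nitrate/nitrite was read fluorometrically.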
# NuLi-1 and CuFi-1 cells = experiment: cAMP response to CFTR corrector in airway epithelial cell lines; assay type: cell-based, human; settings: 5 µM for 24 h
# [4] = EC50, intracellular calcium mobilization, both BCF and BD cells
smiles,measurement,setting,value
"CCCCCCCCCC(=O)CC(=O)N[C@H]1CCOC1=O [C12, 3-oxo-12-AHL]",EC50,"T2R14 [1]; read-out: EC50, intracellular calcium mobilization, both BCF and BD cells",~100 µM
same,Intracellular calcium mobilization,T2R14 [2],concentration dependent increase in intracellular calcium mobilization
same,EC50,"T2R14 [2]; read-out: EC50, intracellular calcium mobilization, HEK 293T cells overexpressing T2R14",~60 µM
same,Total nitrate release vs untreated controls,"[3]; apical exposure 18 h, C12 100 μM, AIP-1 50 μM",significant elevation of total nitrate release
"CN(C)CCOC(c1ccccc1)c1ccccc1 [DPH, diphenhydramine]",EC50,"T2R14 [1]; EC50, Ca2+ mobilization, all the cell types investigated (NuLi-1, CuFi-1, BD, BCF)",~500 µM
O=C1OC2(c3ccccc31)c1ccc(O)c(O)c1Oc1c2ccc(O)c1O [Gallein],Effect on AIP-1 stimulated nitrate release,[3],without altering the AIP-1 stimulated release significantly
same,Effect on nitrate release evoked by C12,[3],reduced the nitrate release evoked by C12
COc1ccc2c(c1)CC[C@@H]1[C@@H]2CC[C@]2(C)[C@@H](NCCCCCCN3C(=O)C=CC3=O)CC[C@@H]12 [U73122],Effect on AIP-1 stimulated nitrate release,[3],without altering the AIP-1 stimulated release significantly
same,Effect on nitrate release evoked by C12,[3],reduced the nitrate release evoked by C12
"Cc1ccc(NC(=O)C2(c3ccc4c(c3)OC(F)(F)O4)CC2)nc1-c1cccc(C(=O)O)c1 [VX-809, lumacaftor]",cAMP levels in response to forskolin,NuLi-1 and CuFi-1 cells; CuFi-1 cells,significant increase in cAMP levels
same,cAMP levels in response to forskolin,NuLi-1 and CuFi-1 cells; NuLi cells,No significant change
CC(C)=CCC/C(C)=C/CC/C(C)=C/CO [farnesol],EC50,T2R14 [1]; [4],~120 µM
same,Intracellular calcium mobilization,T2R14 [2],concentration dependent increase in intracellular calcium mobilization
OCCc1ccc(O)cc1 [tyrosol],EC50,T2R14 [1]; [4],~100 µM
same,Intracellular calcium mobilization,T2R14 [2],concentration dependent increase in intracellular calcium mobilization
